Measurements gathered from unrelated publications.
Each line is one published result; the experiments were not run side by side.
JAK3: Tyrosine-protein kinase JAK3 (JAK3, Homo sapiens, UniProt P52333)
JAK3 JH1: Tyrosine-protein kinase JAK3, JH1 (JAK3, Homo sapiens, UniProt P52333)

SMILES | target | observed | mode | method | concentration | endpoint | result
CS(=O)(=O)Nc1cccc(-c2csc(NC(=O)CSc3nc4nccnc4c(=O)n3CCc3ccccc3)n2)c1 | JAK3 | enzyme activity | inhibitor |  | 10 µM | inhibition | 1%
COc1cc2ncnc(Nc3ccc(Oc4ccccc4)cc3C)c2cc1OC | JAK3 | enzyme activity | inhibitor |  | 1 µM | inhibition | -6%
O=C(O)[C@@H]1[C@@H](Cn2nnc3ccccc3c2=O)CC[C@H]1C(=O)c1ccc(OCCC2CCOCC2)cc1 | JAK3 JH1 | cell-free assay |  | competition with immobilised ligand | 1 µM | remaining binding | 95%
CN1CC(Oc2cnc(C#N)cc2-c2ccn3nc(NC(=O)C4CC4)cc3c2)C1 | JAK3 | enzyme activity | inhibitor |  | 1 µM | inhibition | 15%
N[C@H]1CCN(c2nccc(-c3cnn4ncccc34)n2)C1 | JAK3 JH1 | cell-free assay |  |  | 1 µM | remaining signal | 86%
O=C(O)c1cc(-c2ccc(C3CCNCC3)cc2)c2ccc(-c3ccc(C(F)(F)F)cc3)cc2c1 | JAK3 JH1 | cell-free assay |  | competition with immobilised ligand | 1 µM | remaining binding | 100%
Cc1sc(C(=O)NC2COC2)cc1-n1cc(NC(=O)Nc2c(F)cccc2Cl)cn1 | JAK3 | enzyme activity | inhibitor |  | 10 µM | remaining activity | 96.7%
COc1cc(Cl)c(C(=O)N[C@@H](CN[C@H]2CC[C@@H](N)CC2)Cc2ccc(C#N)cc2)cc1-c1ccc(CN[C@H](C)c2ccc(C)cc2)o1 | JAK3 | enzyme activity | inhibitor |  | 1 µM | remaining activity | 101%
O=C(Nc1cnc(Oc2ccc(F)cc2)nc1)N1CCc2ncccc2[C@@H]1c1ccc(F)cc1 | JAK3 JH1 | cell-free assay |  | competition with immobilised ligand | 1 µM | remaining binding | 91%
CCN(CC)CCNC(=O)c1c(C)[nH]c(/C=C2\C(=O)Nc3ccc(F)cc32)c1C | JAK3 | enzyme activity | inhibitor |  | 10 µM | inhibition | 69%
COc1cc2ncnc(Nc3ccc(F)c(Cl)c3)c2cc1OCCCN1CCOCC1 | JAK3 | cell-free assay |  |  | 0.5 µM | remaining signal | 96.6%
O=C(Nc1cnn(-c2csc(C(=O)NC3COC3)c2)c1)Nc1c(F)cccc1Cl | JAK3 | enzyme activity | inhibitor |  | 5 µM | remaining activity | 98.7%
Cc1cnc(NC2CCOCC2)nc1-n1cnc(C(=O)NC(CN)c2cc(F)cc(Cl)c2)c1 (stereo not shown) | JAK3 | enzyme activity | inhibitor | radiometric | 1 µM | remaining activity | 118%
O=C1Nc2ccc(Cl)cc2C1=Cc1cc(Cl)c(O)c(Cl)c1 | JAK3 | cell-free assay |  |  | 0.5 µM | remaining signal | 100%
CCOc1cc(-c2nncn2C)ccc1Nc1ncc2cc(C)nc(NCC(C)(C)C)c2n1 | JAK3 | enzyme activity | inhibitor | FRET | 1 µM | inhibition | < 15%
CC(C)(O)[C@H]1CC[C@H](Nc2ccc3ncc(-c4cccc(C(F)(F)F)c4)n3n2)CC1 | JAK3 | enzyme activity | inhibitor |  | 1 µM | remaining activity | 84.8%
CNCc1ccccc1-c1csc([C@H](C)Nc2nc(C)nc3cc(OC)c(OC)cc23)c1 | JAK3 JH1 | cell-free assay |  | competition with immobilised ligand | 1 µM | remaining binding | 99%
CCN(CC)c1ccc(C2=NNC(=O)CC2C)cc1[N+](=O)[O-] (stereo not shown) | JAK3 | enzyme activity | inhibitor |  | 10 µM | remaining activity | 134%
CN(c1nccc(-c2cnn3ncccc23)n1)C1CC1 | JAK3 JH1 | cell-free assay |  |  | 1 µM | remaining signal | 100%
CC(C)(C)c1nc2c(s1)c1nc(N)ncc1c1ccc(NS(=O)(=O)c3c(F)cccc3F)c(F)c12 | JAK3 | enzyme activity | inhibitor | radiometric | 1 µM | remaining activity | 100%
NS(=O)(=O)c1cc(NC(=O)Cc2ccccc2)ccc1Oc1cccc(Cl)c1 | JAK3 JH1 | cell-free assay |  | competition with immobilised ligand | 1 µM | remaining binding | 96%
C[C@H]1CCN(c2nccc(-c3cnn4ncccc34)n2)C1 | JAK3 JH1 | cell-free assay |  |  | 1 µM | remaining signal | 84%
CCC(=N\O)/C(C)=C/c1ccc(F)cc1 | JAK3 JH1 | cell-free assay |  | competition with immobilised ligand | 1 µM | remaining binding | 80%
Cc1ccc(Nc2nccc(N(C)c3ccc4c(C)n(C)nc4c3)n2)cc1S(N)(=O)=O | JAK3 | enzyme activity | inhibitor |  | 0.3 µM | inhibition | 11%
CN(C)CC#Cc1ccc(OCCCc2sc(N3CCc4cccc(C(=O)Nc5nc6ccccc6s5)c4C3)nc2C(=O)O)c(F)c1 | JAK3 JH1 | cell-free assay |  | competition with immobilised ligand | 1 µM | remaining binding | 58%
Oc1ccc(-c2nc(-c3ccncc3)c(-c3ccc(F)cc3)[nH]2)cc1 | JAK3 | cell-free assay |  |  | 0.5 µM | remaining signal | 95.8%
O=C(NCCCC1CCCCC1)c1ccc(CNC(=O)c2cnn(-c3ccccc3)c2C(F)(F)F)cc1 | JAK3 JH1 | cell-free assay |  | competition with immobilised ligand | 0.1 µM | remaining binding | 100%
COc1cc2nccc(Oc3ccc(NC(=O)c4c5n(n(-c6ccc(F)cc6)c4=O)CCCC5)cc3)c2cc1OC | JAK3 | enzyme activity | inhibitor |  | 0.1 µM | inhibition | -18%
